Measurements from ChEMBL document CHEMBL4219244, “Blocking Alcoholic Steatosis in Mice with a Peripherally Restricted Purine Antagonist of the Type 1 Cannabinoid Receptor” (J Med Chem, 2018).
The source made the active and inactive calls. The calls are words filed in the database; no cut-off is given here.

Legend:
Cannabinoid receptor 1 = Cannabinoid receptor 1 (Homo sapiens, UniProt P21554); assay: Displacement of [3H]CP55940 from human CB1 expressed in CHOK1 cell membranes
Cannabinoid receptor 2 = Cannabinoid receptor 2 (Homo sapiens, UniProt P34972); assay: Displacement of [3H]CP55940 from human CB2 expressed in CHOK1 cell membranes
Sequence of Cannabinoid receptor 2 (P34972 whole entry): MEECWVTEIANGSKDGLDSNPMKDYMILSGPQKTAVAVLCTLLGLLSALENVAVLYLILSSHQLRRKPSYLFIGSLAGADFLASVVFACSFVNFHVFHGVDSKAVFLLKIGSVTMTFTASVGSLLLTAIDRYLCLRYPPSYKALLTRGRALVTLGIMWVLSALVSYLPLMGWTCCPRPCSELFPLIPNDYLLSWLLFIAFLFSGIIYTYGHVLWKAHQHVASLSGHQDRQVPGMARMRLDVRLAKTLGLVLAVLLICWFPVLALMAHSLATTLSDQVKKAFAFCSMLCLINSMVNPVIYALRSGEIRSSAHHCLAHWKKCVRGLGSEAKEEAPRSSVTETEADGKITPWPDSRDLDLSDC

Homo sapiens = species: Homo sapiens; assay: Selectivity ratio of Ki for human CB2 to Ki for human CB1
How it was run: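 Displacement of [3H]CP55940 binding to membranes from CHO cells overexpressing human CB1 or human CB2. Ki was determined at each receptor, and the ratio was taken as Ki(hCB2)/Ki(hCB1). Values are averages of three to six measurements.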

[1] = Aqueous kinetic solubility of the compound in 10 mM phosphate buffer at pH 1.6 after 90 mins by LC/MS analysis; type: physicochemical; conditions: read-out: Kinetic_solubility
How it was run: (§1)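 10 mM DMSO stocks diluted into 10 mM phosphate buffer (final DMSO 1%), shaken 90 min at room temperature, filtered through 0.4 μm plates. Filtrate concentration quantified by LC/MS against a six-point standard curve. Mean of three determinations.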

[2] = Aqueous kinetic solubility of the compound in 10 mM phosphate buffer at pH 7.4 after 90 mins by LC/MS analysis; type: physicochemical; conditions: read-out: Kinetic_solubility; how it was run: as §1
[3] = Drug uptake in C57BL/6 mouse brain at 1.25 mg/kg, po bid administered via gavage treated for 7 days measured at 0.5 to 24 hrs post last dose; type: ADME, organism-based; conditions: in vivo
Mus musculus [4] = assay: Anti-hepatic steatosis activity in alcohol-induced hepatic steatosis C57BL/6 mouse model assessed as reduction in hepatic lipid accumulation at 1.25 mg/kg, po bid administered via gavage treated for 2 weeks by oil red o-staining based histopathological assay; type: functional, organism-based
How it was run: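 Female C57BL6 mice on Lieber-DeCarli liquid diet; ethanol raised progressively 1 to 5% (v/v) over 15 days, then 4 further weeks; pair-fed controls on control diet. Drug suspended in 0.5% sodium carboxymethylcellulose, 1% NMP, 0.3% Tween 80, given 1.25 mg/kg twice daily by gavage for last 2 weeks. Liver sections (10 μm, OCT) stained with Oil Red O; droplets counted in six grids per image; n = 6 per group; ANOVA.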

Mus musculus [5] = assay: Suppression of CP55940-induced hypothermia in C57BL/6 mouse assessed as reduction in body temperature at 10 mg/kg, po administered via gavage pretreated for 30 mins followed by CP55940 addition measured at regular interval up to 4 hrs; type: ADME, organism-based; conditions: in vivo
How it was run: (§2)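 Female C57BL6 mice, acclimated 2 weeks, given test agent or vehicle by oral gavage; after 30 min, CP55940 0.56 mg/kg ip in corn oil. Rectal temperature recorded at regular intervals up to 4 h. Six animals per group; means and standard deviations; two-way ANOVA versus vehicle.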

[6] = Drug uptake in alcohol-induced hepatic steatosis C57BL/6 mouse model brain at 1.25 mg/kg, po bid administered via gavage treated for 2 weeks measured at 16 hrs post last dose by LC-MS method; type: ADME, organism-based; conditions: in vivo
Mus musculus [7] = assay: Suppression of CP55940-induced hypothermia in C57BL/6 mouse assessed as reduction in body temperature at 30 mg/kg, po administered via gavage pretreated for 30 mins followed by CP55940 addition measured at regular interval up to 4 hrs; type: ADME, organism-based; conditions: in vivo; how it was run: as §2
[8] = Drug uptake in C57BL/6 mouse brain at 5 mg/kg, po after 0.6 to 24 hrs by LC-MS method; type: ADME, organism-based; conditions: in vivo

Sequence of Cannabinoid receptor 1 (P21554 whole entry): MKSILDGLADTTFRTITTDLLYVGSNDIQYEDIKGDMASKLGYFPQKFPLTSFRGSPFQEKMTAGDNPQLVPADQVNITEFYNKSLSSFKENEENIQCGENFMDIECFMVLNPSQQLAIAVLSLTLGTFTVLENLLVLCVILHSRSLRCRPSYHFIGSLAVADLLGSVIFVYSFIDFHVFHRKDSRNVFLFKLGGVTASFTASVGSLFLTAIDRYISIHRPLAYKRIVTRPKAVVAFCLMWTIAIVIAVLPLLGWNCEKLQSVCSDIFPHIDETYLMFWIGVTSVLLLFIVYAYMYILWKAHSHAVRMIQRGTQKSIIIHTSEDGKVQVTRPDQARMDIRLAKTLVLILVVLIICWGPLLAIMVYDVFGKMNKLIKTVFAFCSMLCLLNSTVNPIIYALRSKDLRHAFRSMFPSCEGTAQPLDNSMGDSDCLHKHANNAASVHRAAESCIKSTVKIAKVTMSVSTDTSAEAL

Clc1ccc(-n2c(-c3ccccc3Cl)nc3c(N4CCN(CCc5ccncc5)CC4)ncnc32)cc1
Ki (Cannabinoid receptor 1): 12 nM
Ki (Cannabinoid receptor 2): 630 nM
Ratio Ki (Homo sapiens): 52

Clc1ccc(-n2c(-c3ccccc3Cl)nc3c(N4CCN(Cc5ccccc5Cl)CC4)ncnc32)cc1
solubility kinetic at […] [1]: > 200 µM
solubility kinetic at […] [2]: < 0.4 µM
Drug uptake [3]: Not Active
Activity (Mus musculus [4]): Active
Activity (Mus musculus [5]): Non-Toxic
Drug uptake [6]: Not Active

N#CC(c1ccccc1)N1CCN(c2ncnc3c2nc(-c2ccccc2Cl)n3-c2ccc(Cl)cc2)CC1 (stereo not given)
Ki (Cannabinoid receptor 1): 7 nM
Ki (Cannabinoid receptor 2): 460 nM
Ratio Ki (Homo sapiens): 66

N#Cc1ccccc1N1CCN(c2ncnc3c2nc(-c2ccccc2Cl)n3-c2ccc(Cl)cc2)CC1
Ki (Cannabinoid receptor 2): > 10000 nM

FC(F)(F)Oc1ccccc1CN1CCN(c2ncnc3c2nc(-c2ccccc2Cl)n3-c2ccc(Cl)cc2)CC1
Ki (Cannabinoid receptor 2): > 10000 nM

Cc1ccc(CN2CCN(c3ncnc4c3nc(-c3ccccc3Cl)n4-c3ccc(Cl)cc3)CC2)cc1
Ki (Cannabinoid receptor 2): > 10000 nM

Clc1ccc(-n2c(-c3ccccc3Cl)nc3c(N4CCN(c5ccccc5)CC4)ncnc32)cc1
Ki (Cannabinoid receptor 2): > 10000 nM

CCNC1(C(N)=O)CCN(c2ncnc3c2nc(-c2ccccc2Cl)n3-c2ccc(Cl)cc2)CC1 [OTENABANT]
Activity (Mus musculus [7]): Toxic

Oc1cccc(N2CCN(c3ncnc4c3nc(-c3ccccc3Cl)n4-c3ccc(Cl)cc3)CC2)c1
Ki (Cannabinoid receptor 1): 25 nM
Ki (Cannabinoid receptor 2): > 10000 nM

Clc1ccc(-n2c(-c3ccccc3Cl)nc3c(N4CCN(Cc5ccccc5)CC4)ncnc32)cc1
Ki (Cannabinoid receptor 1): 4 nM
Ki (Cannabinoid receptor 2): 430 nM
Ratio Ki (Homo sapiens): 110

COc1ccccc1N1CCN(c2ncnc3c2nc(-c2ccccc2Cl)n3-c2ccc(Cl)cc2)CC1
Ki (Cannabinoid receptor 1): 2 nM
Ki (Cannabinoid receptor 2): 5000 nM

COc1ccc(CN2CCN(c3ncnc4c3nc(-c3ccccc3Cl)n4-c3ccc(Cl)cc3)CC2)cc1
Ki (Cannabinoid receptor 2): > 10000 nM

Cc1ccccc1CN1CCN(c2ncnc3c2nc(-c2ccccc2Cl)n3-c2ccc(Cl)cc2)CC1
Ki (Cannabinoid receptor 2): 4600 nM

Clc1ccc(CN2CCN(c3ncnc4c3nc(-c3ccccc3Cl)n4-c3ccc(Cl)cc3)CC2)cc1
Ki (Cannabinoid receptor 2): > 10000 nM

Cc1c(C(=O)NN2CCCCC2)nn(-c2ccc(Cl)cc2Cl)c1-c1ccc(Cl)cc1 [RIMONABANT]
Drug uptake [8]: Active

N#Cc1ccc(N2CCN(c3ncnc4c3nc(-c3ccccc3Cl)n4-c3ccc(Cl)cc3)CC2)cc1
Ki (Cannabinoid receptor 2): > 10000 nM

COc1ccc(N2CCN(c3ncnc4c3nc(-c3ccccc3Cl)n4-c3ccc(Cl)cc3)CC2)cc1
Ki (Cannabinoid receptor 2): > 10000 nM
